Read-outs that look alike come from different tables or passages of the source.
Assays:
[1] = tested on: nicotine-induced antinociception (tail-flick); conditions: mice, antagonism of acute nicotine; parentheses: confidence limits; cited from earlier work
[2] = tested on: nicotine-induced antinociception (hot-plate); conditions: mice, antagonism of acute nicotine; parentheses: confidence limits; cited from earlier work
[3] = tested on: nicotine-induced locomotor depression; conditions: mice, antagonism of acute nicotine; parentheses: confidence limits; cited from earlier work
[4] = tested on: nicotine-induced hypothermia; conditions: mice, antagonism of acute nicotine; parentheses: confidence limits; cited from earlier work
[5] = biological target: T1, human DAT (Homo sapiens, UniProt Q01959); conditions: HEK-293 cells, mean ± standard error; cited from earlier work
T1 sequence (Q01959 whole entry): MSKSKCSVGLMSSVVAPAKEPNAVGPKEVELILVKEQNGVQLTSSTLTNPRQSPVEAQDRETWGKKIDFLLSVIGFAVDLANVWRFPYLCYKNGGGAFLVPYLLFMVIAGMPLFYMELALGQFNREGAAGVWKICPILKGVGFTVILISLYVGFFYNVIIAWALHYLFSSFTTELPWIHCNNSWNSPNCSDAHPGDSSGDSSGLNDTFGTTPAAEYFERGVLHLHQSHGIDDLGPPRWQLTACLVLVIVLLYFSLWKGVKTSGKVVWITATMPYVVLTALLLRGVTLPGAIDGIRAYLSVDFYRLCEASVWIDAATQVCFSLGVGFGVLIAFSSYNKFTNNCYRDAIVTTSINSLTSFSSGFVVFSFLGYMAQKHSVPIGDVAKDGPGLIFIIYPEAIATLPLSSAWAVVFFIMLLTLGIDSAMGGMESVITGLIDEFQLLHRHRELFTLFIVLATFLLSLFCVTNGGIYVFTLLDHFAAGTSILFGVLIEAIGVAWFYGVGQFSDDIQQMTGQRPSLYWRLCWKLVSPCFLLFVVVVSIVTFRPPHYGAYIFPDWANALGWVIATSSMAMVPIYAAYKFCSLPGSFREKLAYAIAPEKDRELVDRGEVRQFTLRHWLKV

[6] = biological target: α1*-nAChR (muscle-type α1β1γδ-nAChR) (Homo sapiens, UniProt P02708+P07510+P11230+Q07001); experiment: 86Rb+ efflux assay of nAChR function; format: cell-based
Sequence of α1*-nAChR (muscle-type α1β1γδ-nAChR) (P02708 21-457): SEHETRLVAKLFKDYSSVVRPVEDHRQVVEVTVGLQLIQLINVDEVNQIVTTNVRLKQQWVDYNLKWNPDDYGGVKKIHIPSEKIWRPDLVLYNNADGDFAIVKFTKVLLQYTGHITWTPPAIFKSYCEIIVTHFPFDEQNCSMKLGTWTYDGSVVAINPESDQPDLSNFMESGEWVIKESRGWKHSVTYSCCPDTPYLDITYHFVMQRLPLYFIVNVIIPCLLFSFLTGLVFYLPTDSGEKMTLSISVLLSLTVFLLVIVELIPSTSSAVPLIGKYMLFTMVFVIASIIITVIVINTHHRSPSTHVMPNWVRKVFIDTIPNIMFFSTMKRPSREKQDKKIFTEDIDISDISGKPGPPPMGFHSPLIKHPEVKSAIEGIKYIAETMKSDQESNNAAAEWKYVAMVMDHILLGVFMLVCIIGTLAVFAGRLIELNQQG
Sequence of α1*-nAChR (muscle-type α1β1γδ-nAChR) (P11230 24-501): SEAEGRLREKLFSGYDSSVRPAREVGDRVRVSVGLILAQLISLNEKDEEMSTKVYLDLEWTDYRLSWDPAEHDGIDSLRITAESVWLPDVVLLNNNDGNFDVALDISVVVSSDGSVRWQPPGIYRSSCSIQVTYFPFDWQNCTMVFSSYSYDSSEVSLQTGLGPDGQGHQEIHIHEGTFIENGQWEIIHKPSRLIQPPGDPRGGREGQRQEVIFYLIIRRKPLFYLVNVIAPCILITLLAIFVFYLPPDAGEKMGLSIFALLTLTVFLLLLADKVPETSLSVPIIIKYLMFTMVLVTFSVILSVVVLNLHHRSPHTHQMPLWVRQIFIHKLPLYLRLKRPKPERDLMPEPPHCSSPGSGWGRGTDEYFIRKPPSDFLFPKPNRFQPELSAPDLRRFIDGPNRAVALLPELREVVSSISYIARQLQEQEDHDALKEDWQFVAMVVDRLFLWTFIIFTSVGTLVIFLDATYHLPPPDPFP
Sequence of α1*-nAChR (muscle-type α1β1γδ-nAChR) (P07510 23-517): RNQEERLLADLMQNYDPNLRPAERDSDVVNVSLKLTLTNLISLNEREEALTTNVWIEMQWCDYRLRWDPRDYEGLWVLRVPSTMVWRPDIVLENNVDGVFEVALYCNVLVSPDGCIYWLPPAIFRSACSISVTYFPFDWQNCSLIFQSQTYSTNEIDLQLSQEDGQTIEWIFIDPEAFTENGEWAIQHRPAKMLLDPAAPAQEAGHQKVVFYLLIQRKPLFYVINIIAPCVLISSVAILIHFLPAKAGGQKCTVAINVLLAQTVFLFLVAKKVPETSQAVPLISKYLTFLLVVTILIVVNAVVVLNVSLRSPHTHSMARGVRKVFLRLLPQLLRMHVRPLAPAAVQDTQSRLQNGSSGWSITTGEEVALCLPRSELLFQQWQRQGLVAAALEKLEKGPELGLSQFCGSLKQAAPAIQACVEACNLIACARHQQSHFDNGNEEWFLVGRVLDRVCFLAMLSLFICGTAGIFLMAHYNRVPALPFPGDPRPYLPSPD
Sequence of α1*-nAChR (muscle-type α1β1γδ-nAChR) (Q07001 22-517): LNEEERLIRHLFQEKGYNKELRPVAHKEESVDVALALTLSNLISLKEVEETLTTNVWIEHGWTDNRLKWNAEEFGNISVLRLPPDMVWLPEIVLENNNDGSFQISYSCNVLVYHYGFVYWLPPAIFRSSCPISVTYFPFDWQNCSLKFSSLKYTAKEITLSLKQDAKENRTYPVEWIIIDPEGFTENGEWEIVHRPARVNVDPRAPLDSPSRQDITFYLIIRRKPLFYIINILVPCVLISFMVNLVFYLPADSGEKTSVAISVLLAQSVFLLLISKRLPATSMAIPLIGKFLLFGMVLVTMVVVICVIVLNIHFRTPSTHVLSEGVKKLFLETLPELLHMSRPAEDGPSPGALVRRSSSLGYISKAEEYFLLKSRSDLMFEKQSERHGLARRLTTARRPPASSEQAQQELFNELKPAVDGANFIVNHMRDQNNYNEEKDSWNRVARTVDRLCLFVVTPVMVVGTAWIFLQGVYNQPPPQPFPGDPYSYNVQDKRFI

[7] = tested on: nicotine-induced antinociception (tail-flick); experiment: Blockade of nicotine-induced antinociception, tail-flick test; format: in vivo, mice; conditions: for ED50: Mus musculus, read-out: AD50 Tail-flick; for AD50 Tail-flick: mice, antagonism of acute nicotine, parentheses: confidence limits; for More potent in the tail-flick test: relative to (S,S)-4a
Outline: (§1)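 Male ICR mice (20–25 g) were given the test compound to block the acute effects of nicotine. Dose-response curves used at least four doses of test compound, with at least eight mice per dose group. Results are AD50 (mg/kg) with confidence limits, or % effect at the highest dose tested.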

[8] = tested on: nicotine-induced antinociception (hot-plate); experiment: Blockade of nicotine-induced antinociception, hot-plate test; format: in vivo, mice; conditions: for ED50: Mus musculus, read-out: AD50 Hot-plate
Outline: as §1

[9] = tested on: nicotine-induced locomotor depression; experiment: Blockade of nicotine-induced locomotor depression; format: in vivo, mice; conditions: for ED50: Mus musculus, read-out: AD50 Locomotion; for AD50 Locomotion: mice, antagonism of acute nicotine, parentheses: confidence limits
Outline: as §1

[10] = tested on: nicotine-induced hypothermia; experiment: Blockade of nicotine-induced hypothermia; format: in vivo, mice; conditions: for ED50: Mus musculus, read-out: AD50 Hypothermia
Outline: as §1

[11] = biological target: α4β2-nAChR (Homo sapiens, UniProt P17787+P43681); experiment: 86Rb+ efflux assay of nAChR function; format: cell-based
[12] = tested on: nicotine-induced CPP; conditions: mice, blockade of nicotine-induced CPP; cited from earlier work
[13] = biological target: T1, human DAT; experiment: [3H]DA uptake inhibition, HEK-293 cells expressing human DAT; format: cell-based; conditions: for Increase in potency for inhibition of DA uptake: relative to (S,S)-5a
[14] = biological target: human NET (Homo sapiens, UniProt P23975); experiment: [3H]NE uptake inhibition, HEK-293 cells expressing human NET; format: cell-based
Sequence of human NET (P23975 whole entry): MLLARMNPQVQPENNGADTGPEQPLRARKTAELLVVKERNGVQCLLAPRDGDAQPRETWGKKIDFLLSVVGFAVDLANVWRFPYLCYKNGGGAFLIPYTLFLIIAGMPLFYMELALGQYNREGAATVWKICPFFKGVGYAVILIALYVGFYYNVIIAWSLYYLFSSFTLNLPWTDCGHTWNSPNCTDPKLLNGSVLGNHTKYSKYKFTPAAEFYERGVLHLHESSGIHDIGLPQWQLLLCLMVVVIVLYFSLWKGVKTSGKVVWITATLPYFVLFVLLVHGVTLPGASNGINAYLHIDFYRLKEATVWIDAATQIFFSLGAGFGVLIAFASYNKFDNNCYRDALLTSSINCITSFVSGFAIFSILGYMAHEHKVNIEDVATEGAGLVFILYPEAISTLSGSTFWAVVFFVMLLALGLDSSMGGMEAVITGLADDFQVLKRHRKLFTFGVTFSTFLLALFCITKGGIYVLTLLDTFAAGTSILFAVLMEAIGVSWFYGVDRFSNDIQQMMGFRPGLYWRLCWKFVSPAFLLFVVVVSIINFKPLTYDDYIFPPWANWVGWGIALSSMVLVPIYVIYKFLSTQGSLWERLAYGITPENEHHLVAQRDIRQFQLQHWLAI

[15] = biological target: human SERT (Homo sapiens, UniProt P31645); experiment: [3H]5HT uptake inhibition, HEK-293 cells expressing human SERT; format: cell-based; conditions: relative to (S,S)-5a
[16] = biological target: α3β4*-nAChR (Homo sapiens, UniProt P30926+P32297); experiment: 86Rb+ efflux assay of nAChR function; format: cell-based
Sequence of α3β4*-nAChR (P32297 32-505): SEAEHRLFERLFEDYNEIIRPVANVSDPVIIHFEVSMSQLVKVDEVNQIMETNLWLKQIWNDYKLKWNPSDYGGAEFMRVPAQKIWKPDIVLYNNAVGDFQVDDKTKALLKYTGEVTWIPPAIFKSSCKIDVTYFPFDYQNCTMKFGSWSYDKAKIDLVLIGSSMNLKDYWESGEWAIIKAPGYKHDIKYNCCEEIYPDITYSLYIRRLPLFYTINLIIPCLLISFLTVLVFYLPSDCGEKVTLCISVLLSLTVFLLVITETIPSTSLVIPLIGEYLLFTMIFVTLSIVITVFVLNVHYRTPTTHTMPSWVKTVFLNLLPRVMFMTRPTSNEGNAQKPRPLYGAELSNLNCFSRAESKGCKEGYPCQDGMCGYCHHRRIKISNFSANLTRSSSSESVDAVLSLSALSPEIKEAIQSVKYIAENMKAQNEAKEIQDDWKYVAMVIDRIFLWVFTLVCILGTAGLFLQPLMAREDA
Sequence of α3β4*-nAChR (P30926 22-498): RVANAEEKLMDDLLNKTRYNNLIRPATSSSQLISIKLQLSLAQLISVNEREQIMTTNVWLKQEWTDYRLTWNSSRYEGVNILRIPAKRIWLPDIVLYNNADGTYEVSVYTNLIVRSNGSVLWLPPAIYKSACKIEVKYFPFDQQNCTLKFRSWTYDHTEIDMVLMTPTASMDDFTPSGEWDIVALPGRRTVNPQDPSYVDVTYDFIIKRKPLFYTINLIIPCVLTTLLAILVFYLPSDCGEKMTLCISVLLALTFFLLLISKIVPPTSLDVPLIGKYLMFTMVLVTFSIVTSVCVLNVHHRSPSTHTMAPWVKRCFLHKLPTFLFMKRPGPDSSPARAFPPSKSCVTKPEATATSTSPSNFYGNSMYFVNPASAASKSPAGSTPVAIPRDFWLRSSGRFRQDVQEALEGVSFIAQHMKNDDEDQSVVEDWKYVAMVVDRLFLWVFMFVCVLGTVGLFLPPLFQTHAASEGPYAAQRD

[17] = biological target: α4β4-nAChR (Homo sapiens, UniProt P30926+P43681); experiment: 86Rb+ efflux assay of nAChR function; format: cell-based
Sequence of α4β4-nAChR (P43681 29-627 limits assumed): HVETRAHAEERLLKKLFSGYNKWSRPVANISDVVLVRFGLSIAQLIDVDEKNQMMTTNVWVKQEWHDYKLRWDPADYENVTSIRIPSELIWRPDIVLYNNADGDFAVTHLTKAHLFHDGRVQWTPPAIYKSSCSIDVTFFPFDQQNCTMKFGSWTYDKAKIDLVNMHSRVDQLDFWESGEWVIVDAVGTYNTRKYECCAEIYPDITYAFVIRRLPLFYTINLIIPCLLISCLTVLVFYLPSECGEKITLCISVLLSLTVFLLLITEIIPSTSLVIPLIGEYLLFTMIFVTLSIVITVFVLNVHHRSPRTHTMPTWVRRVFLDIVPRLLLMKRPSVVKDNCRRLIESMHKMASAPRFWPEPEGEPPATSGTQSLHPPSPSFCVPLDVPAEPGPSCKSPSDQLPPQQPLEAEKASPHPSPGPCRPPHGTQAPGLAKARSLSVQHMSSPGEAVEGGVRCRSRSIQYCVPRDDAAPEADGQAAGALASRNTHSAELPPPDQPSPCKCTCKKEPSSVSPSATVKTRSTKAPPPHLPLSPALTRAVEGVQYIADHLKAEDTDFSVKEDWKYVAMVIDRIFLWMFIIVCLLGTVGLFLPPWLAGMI
Sequence of α4β4-nAChR (P30926 22-498): as the sequence (P30926 22-498) above

[18] = tested on: nicotine-induced CPP; experiment: Blockade of nicotine-induced conditioned place preference; format: in vivo, mice; conditions: for AD50 CPP: mice, blockade of nicotine-induced CPP
[19] = mice, antagonism of acute nicotine, parentheses: confidence limits

SMILES | IC50 [6] [µM] | ED50 [7] [mg/kg] | ED50 [8] [mg/kg] | ED50 [9] [mg/kg] | ED50 [10] [mg/kg] | IC50 [13] [µM] | IC50 [14] [µM] | IC50 [16] [µM] | IC50 [11] [µM] | IC50 [17] [µM] | further results
C[C@H]1NC(C)(C)CO[C@]1(O)c1cccc(Cl)c1 [(R,R)-4a, (R,R)-2-(3'-chlorophenyl)-3,5,5-trimethylmorpholine-2-ol] | – | – | – | – | – | – | – | – | – | – | AD50 Tail-flick [1]: 2.5 (1.2–3.6) mg/kg; AD50 Hot-plate [2]: 10.3 (5.7–17.1) mg/kg; AD50 Locomotion [3]: IA (IA = AD50 > 20 mg/kg); AD50 Hypothermia [4]: IA (IA = AD50 > 20 mg/kg); Monoamine Uptake Inhibition IC50 [3H]DA [5]: inactive
C[C@H]1NC(C)(C)CO[C@@H]1c1cccc(Cl)c1 [(R,R)-5a, (R,R)-2-(3'-Chlorophenyl)-3,5,5-trimethylmorpholine] | 9.4 | 1.26 | 3.9 | > 20 | > 20 | – | – | – | – | – | –
C[C@@H]1NC(C)(C)CO[C@@]1(O)c1cccc(Cl)c1 [(S,S)-4a, (S,S)-2-(3'-chlorophenyl)-3,5,5-trimethylmorpholine-2-ol] | – | – | – | – | – | – | – | – | – | – | Potency as functional antagonist of α4β2-nAChR, higher than ([11]; relative to (R,R)-4a): ~ 10 fold; AD50 Tail-flick [1]: 0.2 (0.06–0.7) mg/kg; AD50 Hot-plate [2]: 1.0 (0.2–2.2) mg/kg; AD50 Locomotion [3]: 0.9 (0.2–5.7) mg/kg; AD50 CPP [12]: 0.1 mg/kg
C[C@@H]1NC(C)(C)CO[C@H]1c1cccc(Cl)c1 [(S,S)-5a, (S,S)-2-(3'-Chlorophenyl)-3,5,5-trimethylmorpholine] | – | 0.036 | > 20 | > 20 | > 20 | – | – | – | – | – | AD50 Tail-flick [7]: 0.036 (0.012–0.1) mg/kg; More potent in the tail-flick test [7]: 5.5 times; AD50 Hot-plate [8, 19]: inactive; AD50 Hypothermia [10, 19]: inactive
C[C@@H]1NC(C)(C)CO[C@H]1c1cccc(F)c1 [(S,S)-5b, (S,S)-2-(3’-Fluorophenyl)-3,5,5-trimethylmorpholine] | 34 | 0.02 | > 20 | 4.7 | > 20 | 0.061 ± 0.02 | 0.032 ± 0.003 | 5.6 | 23 | 55 | More potent as DA uptake inhibitor ([13]; compared to (S,S)-4a): 10 fold; Increase in potency for inhibition of DA uptake [13]: 3.7 fold; More potent as NE uptake inhibitor ([14]; compared to (S,S)-4a): 5.6 fold; Increase in potency for inhibition of NE uptake ([14]; relative to (S,S)-5a): 3.2 fold; Decrease in potency for inhibition of 5HT uptake [15]: 12 fold
C[C@@H]1NC(C)(C)CO[C@H]1c1cccc(Br)c1 [(S,S)-5c, (S,S)-2-(3'-Bromophenyl)-3,5,5-trimethylmorpholine] | 7.3 | 0.006 | > 20 | – | > 20 | 0.044 ± 0.003 | 0.15 ± 0.02 | 1.4 | 12 | 11 | Increase in potency for inhibition of DA uptake [13]: 5 fold; More potent at α3β4*-nAChR ([16]; relative to (S,S)-5a): ~ 2 fold; More potent in the tail-flick test [7]: ~ 33 times; AD50 Locomotion [9]: 2.1 (0.9–4.8) mg/kg
C[C@H]1[C@H](c2cccc(Cl)c2)OCC(C)(C)N1C [(S,S)-5d, (S,S)-2-(3'-Chlorophenyl)-3,4,5,5-tetramethylmorpholine] | 21 | 0.13 | > 20 | 3.8 | > 20 | 0.23 ± 0.06 | 0.17 ± 0.02 | 2.8 | 16 | 23 | –
CCN1[C@@H](C)[C@H](c2cccc(Cl)c2)OCC1(C)C [(S,S)-5e, (S,S)-2-(3'-Chlorophenyl)-4-ethyl-3,5,5-trimethylmorpholine] | 14 | 0.029 | > 20 | > 20 | > 20 | 0.044 ± 0.009 | 0.024 ± 0.008 | 0.79 | 7.2 | 6.4 | AD50 CPP [18]: 0.025 mg/kg; More potent in blocking nicotine-induced CPP ([18]; relative to (S,S)-4a): 4 fold
CCCN1[C@@H](C)[C@H](c2cccc(Cl)c2)OCC1(C)C [(S,S)-5f, (S,S)-2-(3'-Chlorophenyl)-3,5,5-trimethyl-4-propylmorpholine] | 5.5 | 0.056 | > 20 | > 20 | > 20 | 0.061 ± 0.02 | 0.013 ± 0.0036 | 0.98 | 12 | 5.8 | AD50 CPP [18]: 0.03 mg/kg
CC[C@@H]1NC(C)(C)CO[C@H]1c1cccc(Cl)c1 [(S,S)-5g, (S,S)-2-(3'-Chlorophenyl)-3-ethyl-5,5-dimethylmorpholine] | 13 | 0.018 | 9.6 | 2.7 | 2.5 | 0.023 ± 0.005 | 0.019 ± 0.003 | 5.6 | 14 | 15 | AD50 Tail-flick [7]: 0.018 (0.009–0.03) mg/kg
CCC[C@@H]1NC(C)(C)CO[C@H]1c1cccc(Cl)c1 [(S,S)-5h, (S,S)-2-(3'-Chlorophenyl)-5,5-dimethyl-3-propylmorpholine] | 5 | 0.017 | > 20 | 0.49 | > 20 | 0.006 ± 0.001 | 0.009 ± 0.002 | 3.1 | 9.5 | 8 | AD50 Tail-flick [7]: 0.017 (0.002–0.15) mg/kg; AD50 Locomotion [9]: 0.49(0.3–6.6) mg/kg
CC(NC(C)(C)C)C(=O)c1cccc(Cl)c1 (stereo not drawn) [compound 2, bupropion] | – | – | – | – | – | – | – | – | – | – | AD50 Hot-plate [2]: 15 (6–19) mg/kg; AD50 Locomotion [3]: 4.9 (0.9–46) mg/kg; AD50 Hypothermia [4]: 9.2 (4–23) mg/kg; AD50 CPP [12]: 0.35 mg/kg
